# Variants at the floor of the assay were thinned out.
# B1: tRNA (parent)
# chain: GUUCCGUUGGCGUAAUGGUAACGCGUCUCCCUCCUAAGGAGAAGACUGCGGGUUCGAGUCCCGUACGGAACG
# Variants of: B1
# Assay: yeast fitness relative to wild type (ratio to wild type); higher = fitter; tRNA-Arg(CCU), competitive growth, 37 C, YPD
# Summary of the method: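 Variants of the tRNA-Arg(CCU) gene, chemically synthesised with a 3% per-site mutation rate at 69 sites, were placed at the native genomic locus in Saccharomyces cerevisiae. The pooled strains were competed in YPD at 37°C for 24 hours in six parallel replicates. Gene amplicons from the start population and from each end population were read by 100-nucleotide paired-end sequencing. Darwinian fitness relative to wild type came from changes in genotype frequencies; genotypes needed ≥ 100 starting reads, and estimates < 0.5 were set to 0.5.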
row,Variant,yeast fitness
1,G50A G58C C66U,0.649
2,U53A A57U C60A A70U,≤ 0.5
3,G51A G56A C62G,≤ 0.5
4,C49U U59G C60U,≤ 0.5
5,G52A C61U G68A,0.561
6,U54G G67C,≤ 0.5
7,U54G G67A,0.637
8,U53A C60G G67A A70C,≤ 0.5
9,G51A G58C,0.901
10,U54G G58A,0.544
11,G50C U53C,0.614
12,G51A A57U A65U G68A A70U,≤ 0.5
13,C49U C61A A65U,≤ 0.5
14,C49G G50C A65U,0.544
15,C49U A70G,1.07
16,U53C A70U,0.848
17,C55A G58A,0.55
18,C55A G58C,0.534
19,C55A C61U G68A A70G,≤ 0.5
20,G52C C62U,0.559
21,U54C A70C,0.925
22,U54C A70G,0.973
23,G50A U53A A57G G58A A69C,0.657
24,C55G C66G,0.768

row,Variant,yeast fitness
1,C49G G68C A70C,0.623
2,C49U C60A A70G,0.546
3,G50C A65G,0.766
4,G52C G67A,0.709
5,U54C A57G G63C A65C,≤ 0.5
6,G50C U54C,0.635
7,C49U G51A A69U,0.573
8,G52C G68A,0.583
9,C55G C60G,≤ 0.5
10,C49U C55U C61A,≤ 0.5
11,C49U A57U,0.632
12,C55G G58A A69C,≤ 0.5
13,C49G G56C A70C,≤ 0.5
14,C55A A57C G58A,≤ 0.5
15,G50A U59A G67C,≤ 0.5
16,G52C U64G,0.614
17,G51A U53A,0.534
18,G51C C60G G67U,≤ 0.5
19,G51C C61G A70C,0.542
20,U53A G68C,0.6
21,U53A C55A C62U G63A A65U,≤ 0.5
22,U54A A65U,0.618
23,U54A A65G,0.584
24,G51U A70G,0.707

row,Variant,yeast fitness
1,C49U U54G,0.562
2,C55G U59A,0.677
3,C55A G63A,0.55
4,G51A C55G,0.648
5,C49G U64C,0.972
6,G51C C62G G68A A70U,≤ 0.5
7,C55G G63A,0.622
8,C55G G63C,0.636
9,C49U G63A,0.908
10,C49U G63C,0.703
11,C55G A70U,0.653
12,C55G A70C,0.566
13,C49U C55A C60A,≤ 0.5
14,C55U C66U,0.667
15,U53G G63A,0.553
16,U54A C62U G68A,0.504
17,U54A C62U G68U,≤ 0.5
18,G50C C55U,0.716
19,G50C C55G,0.56
20,G50A C60G,0.748
21,G50A C60U,0.819
22,U54A A69U,0.671
23,G51C A65G,0.593
24,G52A G56A,0.727

row,Variant,yeast fitness
1,G52A G56C,0.687
2,G50C C61U,0.609
3,C55U A70G,0.705
4,U53C C60G,0.784
5,C55U C62U,0.708
6,C55U G63A A69C,0.537
7,C49U A57U U59C,0.536
8,G52A A69C,0.738
9,C49G U53C C60A,≤ 0.5
10,U54C G68C,0.776
11,U54A A57U G63C A69U,≤ 0.5
12,U53G U64G A69C,0.841
13,C49U G50A,0.93
14,U54A U59C C61G,≤ 0.5
15,G52A A57G,0.852
16,U53A C66U,0.709
17,G56A U59C A65C A70G,0.568
18,U54C G67A,0.817
19,U54C G67C,0.944
20,G52A C66G G68C,0.65
21,C49U G51C A69C,≤ 0.5
22,G50A G63C,0.737
23,C49G C62A,0.845
24,G52A A57G G58A,0.565

row,Variant,yeast fitness
1,C49U A65U,0.91
2,C49U A65C,0.935
3,C55G U59C C60U G67U,0.548
4,C55U C62U G67C,≤ 0.5
5,G52U C55A,0.555
6,C55G G58C,0.587
7,U54A A57C,0.555
8,C55G G68U,0.522
9,G52A G58A C60G,≤ 0.5
10,G52U A65G,0.793
11,C55A A57G U64A,≤ 0.5
12,C55A G56A,0.514
13,U53A G67U,0.657
14,C49G A69C,0.766
15,C49G A69U,0.955
16,G52A U54A,0.537
17,U53A C62U A69U,≤ 0.5
18,G51A U59C,0.692
19,G50A C62A,0.875
20,U53A C62G,0.598
21,G56A G68A,1.04
22,G50A G52C,0.663
23,G56A C62A,0.697
24,G56A C62G,0.643

row,Variant,yeast fitness
1,C49G C55G C61G,0.558
2,C55U C60G,≤ 0.5
3,U54A C55A C66G,0.714
4,C49G G56C,0.641
5,C49G G67A,0.908
6,C49G G67U,0.695
7,G50A U53A C61U,0.532
8,G51A U64C G67C A69G,0.854
9,U54G G63U,≤ 0.5
10,C55A C66G,≤ 0.5
11,C55A C66U,0.694
12,G56C A69U A70C,≤ 0.5
13,G56C C60A,0.587
14,G52C G63C A69C,≤ 0.5
15,U53A C55G,0.588
16,U53A G56A A65U,≤ 0.5
17,G56A A69C,1.04
18,C55U G67A,0.871
19,G52C C66A,0.538
20,G52C C66G,0.6
21,G51A C60G A65C,≤ 0.5
22,C55U U59C,0.683
23,U54G G63C A69C,0.535
24,G52C A69U,0.707

row,Variant,yeast fitness
1,U54G C55U,0.511
2,C49U U59C C62G,0.503
3,G52A C62U,0.765
4,G51A G63U C66A,≤ 0.5
5,G51C U53A,0.544
6,G52A G56A A65U A70G,≤ 0.5
7,C49G A70G,0.832
8,C49G A70U,0.872
9,C49G A70C,0.845
10,G50C G68C,0.715
11,G56A A65G C66U A69U,0.573
12,U53C G68C,0.846
13,C49U U59C,0.91
14,C49G G58A,0.844
15,G50A A65C,0.887
16,G50A A65G,1.03
17,G51C C61U,0.604
18,G50A G67C G68U,≤ 0.5
19,G50A C55U,0.893
20,G50A C55G,0.514
21,C49A U64G A69C,0.592
22,C49U U54C A70C,0.617
23,C49U C62G,0.704

# Source: the RNAGym collection of RNA variant scans (doi:10.1126/science.aae0568)
